Reference: ChEMBL document CHEMBL1159387, “Absolute stereostructures of new arborinane-type triterpenoids and inhibitors of nitric oxide production from Rubia yunnanensis” (J Nat Prod, 2003)
pIC50: −log10 of the molar value.

Tests used:
Macrophage [1] = assay: Inhibition of nitric oxide production in lipopolysaccharide-activated ddY mouse macrophages at 3 uM relative to control; assay type: functional
Summary of the method: (§1)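 Peritoneal macrophages from male ddY mice given 4% thioglycolate i.p. 4 days earlier, plated at 5 × 10^5 cells/well in RPMI 1640 with 5% FCS, 1 h at 37 °C; adherent cells (>95% macrophages) then cultured 20 h with 10 µg/mL LPS plus compound (1-100 µM, DMSO final 0.5%). Nitrite in medium measured by Griess reagent; % inhibition versus LPS-only control, IC50 read graphically, N = 4.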

Macrophage [2] = assay: Inhibition of nitric oxide production in lipopolysaccharide-activated ddY mouse macrophages at 10 uM relative to control; assay type: functional; summary of the method: as §1
Macrophage [3] = assay: Inhibition of nitric oxide production in lipopolysaccharide-activated ddY mouse macrophages at 30 uM relative to control; assay type: functional; summary of the method: as §1
Macrophage [4] = assay: Inhibition of nitric oxide production in lipopolysaccharide-activated ddY mouse macrophages at 100 uM relative to control; assay type: functional; summary of the method: as §1
[5] = Toxicity in lipopolysaccharide-activated ddY mouse macrophages at 100 uM by MTT method; assay type: cell-based; details: macrophage
Summary of the method: (§2)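 Peritoneal exudate cells from male ddY mice given 4% thioglycolate i.p. 4 days earlier, plated at 5 × 10^5 cells/well in RPMI 1640 with 5% FCS, 1 h at 37 °C. Non-adherent cells washed off. Adherent macrophages exposed to 10 µg/mL LPS plus compound (DMSO, final 0.5%) for 20 h. MTT added for 4 h, formazan dissolved in 2-propanol/0.04 M HCl, read at 570 nm (ref 655 nm). N=4.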

Macrophage [6] = assay: Inhibition of nitric oxide production in lipopolysaccharide-activated ddY mouse macrophages at 1 uM relative to control; assay type: functional; summary of the method: as §1
[7] = Toxicity in lipopolysaccharide-activated ddY mouse macrophages by MTT method; assay type: cell-based; details: macrophage
Summary of the method: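 Thioglycolate-elicited ddY mouse peritoneal macrophages were treated for 20 h with 10 µg/mL LPS plus compound (1-100 µM, 0.5% DMSO final). MTT (5 mg/mL in PBS) was then added for 4 h, and formazan was dissolved in 2-propanol with 0.04 M HCl. Absorbance was read at 570 nm (reference 655 nm), N = 4.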

[8] = Toxicity in lipopolysaccharide-activated ddY mouse macrophages at 30 uM by MTT method; assay type: cell-based; details: macrophage; summary of the method: as §2
[9] = Inhibition of NOS; summary of the method: as §1

Structure (SMILES)	inhibition at 3 µM (Macrophage [1]) [%]	inhibition at 10 µM (Macrophage [2]) [%]	inhibition at 30 µM (Macrophage [3]) [%]	inhibition at 100 µM (Macrophage [4]) [%]	Activity [5]	inhibition at 1 µM (Macrophage [6]) [%]	Activity [7]	Activity [8]	pIC50 [9]
Cc1c(O)cc2c(c1O)C(=O)c1ccc(O)cc1C2=O	7.9	37.5	99.5	99.6	Toxic	4.9			
CC(=O)OC[C@@]12CC[C@@]3(C)[C@H]4C(=CC[C@]3(C)[C@H]1[C@H](OC(C)=O)C[C@H]2C(C)C)[C@@]1(C)CC[C@H](OC(C)=O)C(C)(C)[C@@H]1C[C@@H]4OC(C)=O	10.6	-1.2	0	6.6		5.3			
CC(=O)OC[C@@]12CC[C@@]3(C)[C@H]4C(=CC[C@]3(C)[C@H]1[C@H](O)C[C@H]2C(C)C)[C@@]1(C)C[C@@H](O)C(=O)C(C)(C)[C@@H]1C[C@@H]4O	-1.5	0	-5.8	15.4		-1.1			
CC(=O)OC[C@@]12CC[C@@]3(C)[C@H]4C(=CC[C@]3(C)[C@H]1[C@H](O)C[C@H]2C(C)C)[C@@]1(C)CC[C@H](O)C(C)(C)[C@@H]1C[C@@H]4O	11.1	4.7	-7.4	25.5	Toxic	5.2			
CC(C)[C@@H]1C[C@@H](O)[C@H]2[C@@]1(CO)CC[C@@]1(C)[C@H]3C(=CC[C@]21C)[C@@]1(C)C[C@@H](O)C(=O)C(C)(C)[C@@H]1C[C@@H]3O	-10.3	2.1	1.8	40.3		-9.6			
CC(=O)OC[C@@]12CC[C@@]3(C)[C@H]4C(=CC[C@]3(C)[C@H]1[C@H](O)C[C@H]2C(C)C)[C@@]1(C)C[C@@H](O)[C@H](O)C(C)(C)[C@@H]1C[C@@H]4O	5.3	4.3	-11.1	76.5		17	Non-toxic		
CC(=O)OC[C@@]12CC[C@@]3(C)[C@H]4C(=CC[C@]3(C)[C@H]1[C@H](OC(C)=O)C[C@H]2C(C)C)[C@@]1(C)C[C@@H](OC(C)=O)[C@H](OC(C)=O)C(C)(C)[C@@H]1C[C@@H]4OC(C)=O	9.5	18.7	25.5	28.4		7.7			
COc1cc(O)cc(OC)c1C(=O)O	9.3	7.5	7.2	28		9.5			
CC(=O)OC[C@@]12CC[C@@]3(C)[C@H]4C(=CC[C@]3(C)[C@H]1[C@H](O)C[C@H]2C(C)C)[C@@]1(C)C[C@@H](OC(C)=O)[C@H](O)C(C)(C)[C@@H]1C[C@@H]4O	21.3	-12	-7.9	77.1		20.2	Non-toxic		
CC(=O)OC[C@@]12CC[C@@]3(C)[C@H]4C(=CC[C@]3(C)[C@H]1[C@H](OC(C)=O)C[C@H]2C(C)C)[C@@]1(C)C[C@@H](OC(C)=O)C(=O)C(C)(C)[C@@H]1C[C@@H]4OC(C)=O	7.3	12.5	18.7	23		1.7			
COc1cc(C[C@@H](CO)[C@H](CO)Cc2ccc(O)c(OC)c2)ccc1O [(+)-SECOISOLARICIRESINOL]	-7.3	6.5	0.9	-12.5		5.9			
COc1cc([C@H]2c3cc(O)c(OC)cc3C[C@@H](CO)[C@@H]2CO)ccc1O [ISOLARICIRESINOL]	-0.6	0.6	5.1	7.5		-0.2			
COc1cc(C[C@H]2CO[C@H](c3ccc(O)c(OC)c3)[C@H]2CO)ccc1O [LARICIRESINOL]	3	5.5	-8.2	11.9		4			
CC(=O)O[C@@H]1C[C@]2(C)C3=CC[C@]4(C)[C@H]5[C@@H]6C[C@@H](C(C)C)[C@@]5(CC[C@@]4(C)[C@@H]3[C@@H](O)C[C@H]2C(C)(C)[C@H]1O[C@@H]1O[C@H](CO)[C@@H](O)[C@H](O)[C@H]1O)CO6 [RUBIANOSIDE I]	-0.3	-8	1.5	-3.2		5.1			
CC(C)[C@@H]1C[C@@H](O)[C@H]2[C@@]1(CO)CC[C@@]1(C)[C@H]3C(=CC[C@]21C)[C@@]1(C)CC[C@H](O)C(C)(C)[C@@H]1C[C@@H]3O [RUBIARBONOL A]	4.2	-4.2	2.9	86.3	Toxic	6.3		Toxic	
CC(C)[C@@H]1C[C@@H](O)[C@H]2[C@@]1(CO)CC[C@@]1(C)[C@H]3C(=CC[C@]21C)[C@@]1(C)C[C@@H](O)[C@H](O)C(C)(C)[C@@H]1C[C@@H]3O [RUBIARBONOL F]	7.9	15.4	22	60.4	Toxic	9.6			
CC(C)[C@@H]1C[C@@H](O)[C@H]2[C@@]1(CO)CC[C@@]1(C)[C@H]3C(=CC[C@]21C)[C@@]1(C)CCC(=O)C(C)(C)[C@@H]1C[C@@H]3O [RUBIARBONONE B]	-9.7	-13.7	16.9	19.7		4.3			
CC(=O)OC[C@@]12CC[C@@]3(C)[C@H]4C(=CC[C@]3(C)[C@H]1[C@H](O)C[C@H]2C(C)C)[C@@]1(C)CCC(=O)C(C)(C)[C@@H]1C[C@@H]4O [RUBIARBONONE C]	3.7	-2.3	8	90.3	Toxic	-2.1			
CNC(=N)NCCC[C@H](N)C(=O)O [TILARGININE]	10.3	15	34.1	63.1		5.9			4.24
COc1cc(C(=O)O)ccc1O [VANILLIC ACID]	16.2	8.2	-3.6	5.9		5.9			
